Test results: ChEMBL document CHEMBL3734720, “Synthesis of thiophene-thiosemicarbazone derivatives and evaluation of their in vitro and in vivo antitumor activities” (Eur J Med Chem, 2015)

How the values were obtained:
[1] = Antiproliferative activity against human UACC62 cells assessed as growth inhibition after 48 hrs by SRB assay; assay type: functional; conditions: UACC-62, 48 h
How it was run: (§1)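 Cells exposed 48 h at 37 °C, 5% CO2 to 0.25, 2.5, 25 and 250 µg/mL in DMSO/RPMI (final DMSO 0.1%); doxorubicin standard at 0.025–25 µg/mL. Plates fixed with 50% TCA before (T0) and after treatment; protein content read by sulforhodamine B at 540 nm. GI50 (µM) from nonlinear regression of concentration–response curves; triplicate.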

[2] = Antitumor activity against mouse EAT implanted in Balb/C mouse assessed as change in paw volume at 300 mg/kg, po administered on day 3 post tumor inoculation measured on day 3 by plethysmometer analysis (reference value: 40.2 +/- 7.0%); assay type: functional
[3] = Antitumor activity against mouse EAT implanted in Balb/C mouse assessed as change in paw volume at 30 mg/kg, po administered on day 3 post tumor inoculation measured on day 3 by plethysmometer analysis (reference value: 40.2 +/- 7.0%); assay type: functional
[4] = system: 786-0; test: Cell cycle arrest in human 786-0 cells assessed as accumulation at S phase at 25 uM after 24 hrs by propidium iodide based flow cytometric analysis (reference value: 14.6 +/- 1.3%); assay type: functional
[5] = Antitumor activity against mouse EAT implanted in Balb/C mouse assessed as change in paw volume at 100 mg/kg, po administered on day 3 post tumor inoculation measured on day 12 by plethysmometer analysis (reference value: 125.5 +/- 7.5%); assay type: functional
[6] = Antitumor activity against mouse EAT implanted in Balb/C mouse assessed as change in paw volume at 30 mg/kg, po administered on day 3 post tumor inoculation measured on day 15 by plethysmometer analysis (reference value: 166.5 +/- 6.0%); assay type: functional
[7] = system: NCI-H460; test: Antiproliferative activity against human NCI-H460 cells assessed as growth inhibition after 48 hrs by SRB assay; assay type: functional; conditions: NCI-H460, 48 h; how it was run: as §1
[8] = Antitumor activity against mouse EAT implanted in Balb/C mouse assessed as change in paw volume at 100 mg/kg, po administered on day 3 post tumor inoculation measured on day 15 by plethysmometer analysis (reference value: 166.5 +/- 6.0%); assay type: functional
[9] = system: Mus musculus; test: Acute toxicity in Balb/C mouse assessed as pain, suffering and impending death at 200 to 400 mg/kg, po; assay type: organism-based; conditions: in vivo
How it was run: (§2)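 Fixed dose procedure following OECD guideline; Balb/C mice (20-35 g) fasted 16 h, groups of 5 given single oral doses stepwise at 600, 400 and 200 mgKg-1; survival and clinical signs of pain, suffering and impending death recorded per OECD guidance.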

[10] = system: 786-0; test: Induction of cell death in human 786-0 cells assessed as loss of cell membrane integrity at 50 uM after 24 hrs by annexin V/7-amino-actinomycin D double staining based flow cytometric analysis (reference value: 3.6+/- 0.8%); assay type: functional
[11] = system: K562; test: Antiproliferative activity against human K562 cells assessed as growth inhibition after 48 hrs by SRB assay; assay type: functional; conditions: K562, 48 h; how it was run: as §1
[12] = system: 786-0; test: Induction of cell death in human 786-0 cells assessed as phosphatidylserine externalization at 50 uM after 24 hrs by annexin V/7-amino-actinomycin D double staining based flow cytometric analysis (reference value: 3.8 +/- 0.5%); assay type: functional
[13] = system: U-251; test: Antiproliferative activity against human U251 cells assessed as growth inhibition after 48 hrs by SRB assay; assay type: functional; conditions: U-251, 48 h; how it was run: as §1
[14] = Antitumor activity against mouse EAT implanted in Balb/C mouse assessed as change in paw volume at 100 mg/kg, po administered on day 3 post tumor inoculation measured on day 3 by plethysmometer analysis (reference value: 40.2 +/- 7.0%); assay type: functional
[15] = Antitumor activity against mouse EAT implanted in Balb/C mouse assessed as change in paw volume at 100 mg/kg, po administered on day 3 post tumor inoculation measured on day 6 by plethysmometer analysis (reference value: 86.1 +/- 5.7%); assay type: functional
[16] = system: 786-0; test: Cytotoxicity against human 786-0 cells assessed as compound concentration required to inhibit total growth after 24 hrs by SRB assay; assay type: functional; conditions: 786-0, 24 h
How it was run: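 786-0 cells treated 24 h with 25, 50, 100 and 200 µM; growth measured by sulforhodamine B staining. Concentration giving total growth inhibition (TGI) calculated from the concentration–response data.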

[17] = Antitumor activity against mouse EAT implanted in Balb/C mouse assessed as change in paw volume at 30 mg/kg, po administered on day 3 post tumor inoculation measured on day 6 by plethysmometer analysis (reference value: 86.1 +/- 5.7%); assay type: functional
[18] = system: Mus musculus; test: Acute toxicity in Balb/C mouse assessed as adhesion of organs at 600 mg/kg, po; assay type: organism-based; conditions: in vivo; how it was run: as §2
[19] = Antitumor activity against mouse EAT implanted in Balb/C mouse assessed as change in paw volume at 30 mg/kg, po administered on day 3 post tumor inoculation measured on day 9 by plethysmometer analysis (reference value: 95.5 +/- 5.2%); assay type: functional
[20] = Acute toxicity in Balb/C mouse assessed as survival rate at 400 mg/kg, po; assay type: organism-based; conditions: in vivo; how it was run: as §2
[21] = system: 786-0; test: Cell cycle arrest in human 786-0 cells assessed as reduction in G1 phase at 25 uM after 24 hrs by propidium iodide based flow cytometric analysis (reference value: 46.7 +/- 0.8%); assay type: functional; design: scale not given: the % may be the effect or the level left
[22] = Antitumor activity against mouse EAT implanted in Balb/C mouse assessed as change in paw volume at 30 mg/kg, po administered on day 3 post tumor inoculation measured on day 12 by plethysmometer analysis (reference value: 125.5 +/- 7.5%); assay type: functional
[23] = Acute toxicity in Balb/C mouse assessed as survival rate at 600 mg/kg, po; assay type: organism-based; conditions: in vivo; how it was run: as §2
[24] = Antitumor activity against mouse EAT implanted in Balb/C mouse assessed as change in paw volume at 300 mg/kg, po administered on day 3 post tumor inoculation measured on day 12 by plethysmometer analysis (reference value: 125.5 +/- 7.5%); assay type: functional
[25] = system: 786-0; test: Induction of cell death in human 786-0 cells assessed as phosphatidylserine externalization at 50 uM after 18 hrs by annexin V/7-amino-actinomycin D double staining based flow cytometric analysis (reference value: 7.2 +/- 1.4%); assay type: functional
[26] = system: MCF7; test: Antiproliferative activity against human MCF7 cells assessed as growth inhibition after 48 hrs by SRB assay; assay type: functional; conditions: MCF7, 48 h; how it was run: as §1
[27] = Antiproliferative activity against human PC3 cells assessed as growth inhibition after 48 hrs by SRB assay; assay type: functional; conditions: PC-3, 48 h; how it was run: as §1
[28] = Antitumor activity against mouse EAT implanted in Balb/C mouse assessed as change in paw volume at 300 mg/kg, po administered on day 3 post tumor inoculation measured on day 9 by plethysmometer analysis (reference value: 95.5 +/- 5.2%); assay type: functional
[29] = Antiproliferative activity against human NCI-ADR-RES cells assessed as growth inhibition after 48 hrs by SRB assay; assay type: functional; how it was run: as §1
[30] = system: HT-29; test: Antiproliferative activity against human HT-29 cells assessed as growth inhibition after 48 hrs by SRB assay; assay type: functional; conditions: HT-29, 48 h; how it was run: as §1
[31] = system: 786-0; test: Antiproliferative activity against human 786-0 cells assessed as growth inhibition after 48 hrs by SRB assay; assay type: functional; conditions: 786-0, 48 h; how it was run: as §1

S=C(N/N=C/c1cccs1)Nc1ccc(Br)cc1
GI50 [1]: 71.1 µM | Activity [2]: 39.4% | Activity [3]: 26.8% | Activity [4]: 13.9% | Activity [5]: 75.8% | Activity [6]: 82% | GI50 [7]: 4.7 µM | Activity [8]: 118.6% | Activity [9]: Non-toxic | Activity [10]: 35.7% | GI50 [11]: > 100 µM | Activity [12]: 21.9% | GI50 [13]: 4.2 µM | Activity [14]: 33.4% | Activity [15]: 78.1% | TGI [16]: 28 µM | Activity [17]: 60.6% | Activity [18]: Toxic | Activity [19]: 57.1% | survival [20]: 100% | Activity [21]: 44.9% | Activity [22]: 36.3% | survival [23]: 100% | Activity [24]: 64% | Activity [25]: 15.5% | GI50 [26]: < 0.74 µM | GI50 [27]: 79.4 µM | Activity [28]: 72.8% | GI50 [29]: 1.7 µM | GI50 [30]: 17.7 µM | GI50 [31]: 4.5 µM
